For one assay, the target named is ERK5 (Homo sapiens, UniProt Q13164). In words: Z'-LYTE Kinase Assay, Ser/Thr 4 peptide. It counts as biochemical. Conditions: read-out: IC50 against ERK5 (Z'-LYTE kinase assay). In short, it runs like this:
(§1)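 Coupled-enzyme, antibody-free fluorescence kinase assay on HeLa cell lysates (10–100 µg per well). Substrates: Ser/Thr 4 peptide for ERK5, Ser/Thr 3 peptide for ERK1/2. Test compound at 1.25, 2.5, 5 and 10 µM. Coumarin (Ex 400/Em 445 nm) and fluorescein (Ex 400/Em 520 nm) emissions read on a plate reader.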

The subject of assay [1] is PCNA expression in Hela cells. In words: PCNA mRNA expression by quantitative RT-PCR. It counts as cell-based, human. Conditions: for inhibition rate of the expression of PCNA: Hela cells, qRT-PCR, 5 μM as printed in abstract; for inhibition at 10 µM: Homo sapiens, HeLa, read-out: Inhibition of PCNA expression.
A further assay deals with ERK1/2. In words: Z'-LYTE Kinase Assay, Ser/Thr 3 peptide. Conditions: 1.25, 2.5, 5, and 10 µM. In kind it is biochemical, human. In short, it runs like this: as §1
Assay [2] concerns AP-1 reporter in HeLa cells. In words: ERK5-driven AP-1 reporter assay. It counts as cell-based, human. Conditions: 5 µM. In outline:
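HeLa cells (2 × 10^5 per well, 6-well) transiently lipofected with an AP-1-luc reporter vector carrying six AP-1 response elements. After transfection, cells received 5 µM test compound. AP-1 mRNA measured by RT-PCR (TRIzol RNA, reverse transcription, duplicate real-time reactions), with GAPDH as normaliser and the 2−∆∆Cq method.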
Background: A reporter such as luciferase makes a cellular process visible.

In assay [3] the test system is Hela cells. In words: Annexin V/Propidium iodide flow cytometry. In kind it is cell-based, human. Conditions: 5 µM, 24 h. In short, it runs like this: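 Apoptosis assay: HeLa cells (5 × 10^5) seeded in 6-well plates for 24 h, serum-starved 20 h, then exposed to test compound for 24 h (1, 2.5 or 5 µM in methods). Annexin V-FITC/PI kit staining, flow cytometry. Quadrants: lower right early apoptotic, upper right late apoptotic, upper left necrotic. Mean ± SD of three independent experiments.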
A general note: Flow cytometry measures light scatter and fluorescence of single cells or particles in a stream.

Assay [4] has as its system Hela cells. Briefly: DAPI staining assay. In kind it is cell-based, human. Conditions: 5 µM, 24 h, compared to DMSO. In outline: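 HeLa cells (5 × 10^3) seeded in 24-well plates for 24 h, treated 24 h with test compound (1, 2.5 or 5 µM in methods). Fixed in 4% paraformaldehyde 10 min, washed, stained with 300 nM DAPI 15 min in the dark. Nuclear morphology of apoptotic cells examined by fluorescence microscopy.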

Chain of ERK5 (Q13164 2-816): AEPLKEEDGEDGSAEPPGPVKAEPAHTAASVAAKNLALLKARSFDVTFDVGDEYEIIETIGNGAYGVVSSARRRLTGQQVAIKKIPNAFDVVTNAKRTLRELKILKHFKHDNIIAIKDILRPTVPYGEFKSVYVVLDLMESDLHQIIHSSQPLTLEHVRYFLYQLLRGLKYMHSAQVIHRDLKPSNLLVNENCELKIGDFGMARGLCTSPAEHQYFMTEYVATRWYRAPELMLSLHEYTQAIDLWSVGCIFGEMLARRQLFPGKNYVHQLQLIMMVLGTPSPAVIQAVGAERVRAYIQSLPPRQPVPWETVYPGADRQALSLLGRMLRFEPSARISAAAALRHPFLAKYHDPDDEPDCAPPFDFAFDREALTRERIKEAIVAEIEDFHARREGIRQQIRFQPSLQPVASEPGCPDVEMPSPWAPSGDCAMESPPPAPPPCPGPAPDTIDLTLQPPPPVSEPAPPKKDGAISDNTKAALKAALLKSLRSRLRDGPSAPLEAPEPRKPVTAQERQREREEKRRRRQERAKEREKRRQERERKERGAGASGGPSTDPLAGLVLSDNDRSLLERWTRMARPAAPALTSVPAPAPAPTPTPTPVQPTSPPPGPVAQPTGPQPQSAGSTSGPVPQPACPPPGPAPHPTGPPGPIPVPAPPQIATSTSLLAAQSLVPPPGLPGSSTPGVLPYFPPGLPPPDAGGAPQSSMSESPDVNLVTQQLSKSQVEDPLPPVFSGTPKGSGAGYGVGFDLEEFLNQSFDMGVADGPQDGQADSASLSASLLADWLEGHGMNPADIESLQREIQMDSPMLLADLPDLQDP

`CC(C)CCOc1cc(C[n+]2c(C(C)C)n(CCC(C)C)c3ccccc32)c(OCCC(C)C)c2ccccc12.[Br-]` [4e, 3-((1,4-bis(isopentyloxy)naphthalen-2-yl)methyl)−1-isoamyl-2-isopropyl-1H-benzo[d]imidazol-3-ium bromide]: the IC50 – broadly, the concentration at which inhibition is half-maximal – at ERK5 was determined as 5.1 µM. In addition, the “inhibition rate of the expression of PCNA” value in assay [1] was determined as 61.1%. Besides, in the assay on ERK1/2, the “effect on ERK1/2 kinase activity” value was “did not inhibit ERK1/2 kinase activity”. Also, the “expression of AP-1” value in assay [2] is on record as “significantly decreased”. Further, the “increase of late apoptotic events compared with DMSO” value with Hela cells [3] is 10.8%. Moreover, in the assay with Hela cells [4], the “apoptosis by DAPI staining” value is reported as “triggered apoptosis”.
As for `COC(C)c1n(CCC(C)C)c2ccccc2[n+]1Cc1cc(OCCC(C)C)c2ccccc2c1OCCC(C)C` (stereo not drawn) [4j, 3-((1,4-Bis(isoamyloxy)naphthalen-2-yl)methyl)−1-isoamyl-2-(1-methoxyethyl)−1H-benzo[d]imidazol-3-ium bromide], in assay [1], the inhibition (commonly the share of the control response that was lost under treatment) at 10 µM is 57.4%.
In the case of `Cc1cc2c(cc1C)[n+](Cc1cc(OCCC(C)C)c3ccccc3c1OCCC(C)C)cn2CCC(C)C.[Br-]` [4k, 3-((1,4-Bis(isoamyloxy)naphthalen-2-yl)methyl)−1-isoamyl-5,6-dimethyl-1H-benzo[d]imidazol-3-ium bromide], the IC50 at ERK5 amounted to 9 µM. For the same compound, in assay [1], the “inhibition rate of the expression of PCNA” value is 70.2% and the inhibition at 10 µM worked out at 70.2%. Also, the “effect on ERK1/2 kinase activity” value in the assay on ERK1/2 is “did not inhibit ERK1/2 kinase activity”. The “expression of AP-1” value in assay [2] is “significantly decreased”. Further, the “increase of late apoptotic events compared with DMSO” value in the assay with Hela cells [3] is 14%. Further, the “apoptosis by DAPI staining” value with Hela cells [4] is listed as “triggered apoptosis”.
As for `CC(C)CCOc1cc(C[n+]2cn(CCC(C)C)c3cc(Br)c(Br)cc32)c(OCCC(C)C)c2ccccc12` [4m, 3-((1,4-Bis(isoamyloxy)naphthalen-2-yl)methyl)−5,6-dibromo-1-isoamyl-1H-benzo[d]imidazol-3-ium bromide], the inhibition at 10 µM in assay [1] worked out at 57%.

Values taken from PMC12009964 (Scientific Reports, 2025).
